As usually defined, the IC50 is the midpoint of a concentration-inhibition curve.

This note sets out measurements from paper PMC10896134 (Pharmaceutical Biology, 2024).

One assay has as its system MCF-7. As to the kind of experiment: Antiproliferation assay. The format is cell-based. The settings on record: Homo sapiens, MCF7, 24 h, read-out: IC50 = mean ± SD, MCF-7. In outline:
(§1)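 Cell lines were grown at 37 °C under 5% CO2 in their own media: A549 in DMEM/F12, H446 in RPMI 1640, and HeLa, MCF-7, L02 and BEAS-2B in high-glucose DMEM with L-glutamine, with 10% FBS and penicillin/streptomycin. Cells were seeded in 96-well plates and exposed to test compounds or reference agents at 37 °C for 24 h. CCK-8 was added for 2 h and absorbance read at 450 nm.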

For the next assay, the system named is Hela. As to the kind of experiment: Antiproliferation assay. In kind it is cell-based. The settings on record: Homo sapiens, 24 h, read-out: IC50 = mean ± SD, Hela. In outline:
as §1

In a further assay the test system is A549. The assay can be described thus: Antiproliferation assay. The settings on record: Homo sapiens, A549, 24 h, read-out: IC50 = mean ± SD, A549. In kind it is cell-based. In outline: as §1
Another assay concerns H446. The assay can be described thus: Antiproliferation assay. In kind it is cell-based. The settings on record: Homo sapiens, NCI-H446, 24 h, read-out: IC50 = mean ± SD, H446. In outline:
as §1

For another assay, the system named is BEAS-2B. As to the kind of experiment: Antiproliferation assay. In kind it is cell-based. The settings on record: Homo sapiens, 24 h, read-out: IC50 = mean ± SD, BEAS-2B. In outline: as §1
The subject of another assay is L02. As to the kind of experiment: Antiproliferation assay. The format is cell-based. The settings on record: Homo sapiens, L02, 24 h, read-out: IC50 = mean ± SD, L02. In outline: as §1
The test system of assay [1] is interphase microtubules of A549 cells (tubulin). The assay can be described thus: Confocal microscopy / western blot of tubulin depolymerization. In kind it is cell-based, human. The settings on record: A549, 24 h; E5 0.5 and 1.0 µM, colchicine 1.0 µM, etoposide 1.0 µM.
For the next assay, the system named is A549 cells. As to the kind of experiment: Wound healing migration assay. The format is cell-based, human. The settings on record: A549, 24 h; E5 0.5, 1.0 and 2.0 µM, etoposide 1.0 µM. The method, boiled down: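 Scratch assay: A549 cells were grown to 85% confluence in 6-well plates, scratched with a pipette tip and washed with PBS. They were then incubated at 37 °C for 24 h with 0.1% DMSO, test compound (0.5, 1.0 or 2.0 µM) or reference agents (1.0 µM). Wounds were imaged at 0 and 24 h, and inhibition of migration was expressed relative to control.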

A further assay relates to A549 xenografts. The assay can be described thus: A549 xenograft tumour model in nude mice. In kind it is in vivo, female BALB/c nude mice. The settings on record: 2 mg/kg i.p. once every two days, eight times. The method, boiled down: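 Female BALB/c nude mice, 5 weeks old, acclimated 1 week, then given 5.0 × 10^6 A549 cells in 0.1 mL serum-free medium subcutaneously into the left axilla. Body weight and caliper tumour size (0.5 × length × width2) were taken every two days; tumours were excised and weighed at the end.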

The test system of assay [2] is PI3K/Akt pathway in A549 cells. The assay can be described thus: Western blot of PI3K/Akt signalling pathway proteins. The settings on record: A549, 1.0 µM, 24 h. In kind it is cell-based, human. In outline:
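A549 cells were treated 24 h with test compound (0.1, 0.5, 1.0 or 2.0 µM), LY294002 (1.0 µM) or a reference agent (1.0 µM). Lysates were heat-denatured in non-reducing sample buffer and quantified by Bradford assay. 20 µg protein ran on 10% SDS-PAGE, transferred to PVDF and probed for PI3K, pPI3K, Akt and pAkt with GAPDH as loading control. Detection was by ECL with densitometry.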

In the case of `COc1cc([C@@H]2c3cc4c(cc3[C@H](OC(=O)CCCc3ccc(NS(=O)(=O)c5ccc([N+](=O)[O-])cc5)cc3)[C@H]3COC(=O)[C@H]23)OCO4)cc(OC)c1OC` [Compound E14, (5R,5aR,8aR,9R)-8-oxo-9-(3,4,5-trimethoxyphenyl)-5,5a,6,8,8a,9-hexahydrofuro [3′,4′:6,7]naphtho[2,3-d][1,3]dioxol-5-yl4-(4-((4-nitrophenyl)sulfonamido)phenyl)butanoate], the IC50 in the assay with MCF-7 is 59.9 ± 1.71 µM; in the assay with Hela, 26.8 ± 0.63 µM; in the assay on A549, 11 ± 2.51 µM; with H446, 29.4 ± 2.54 µM; in the assay on BEAS-2B it was above 100 µM; with L02 it was above 100 µM.
`COc1cc([C@@H]2c3cc4c(cc3[C@H](OC(=O)CCCc3ccc(NS(=O)(=O)c5cc([N+](=O)[O-])ccc5C)cc3)[C@H]3COC(=O)[C@H]23)OCO4)cc(OC)c1OC` [Compound E15, (5R,5aR,8aR,9R)-8-oxo-9-(3,4,5-trimethoxyphenyl)-5,5a,6,8,8a,9-hexahydrofuro [3′,4′:6,7]naphtho[2,3-d][1,3]dioxol-5-yl4-(4-((2-methyl-5-nitrophenyl)sulfonamido)phenyl)butanoate]: the half-inhibitory concentration (IC50) with MCF-7 was 59.25 ± 0.42 µM; in the assay with Hela, 16.9 ± 1.01 µM; with A549, 7.34 ± 1.32 µM; in the assay on H446, 36.6 ± 1.59 µM; in the assay with BEAS-2B, 97.3 ± 1.41 µM; in the assay with L02 it was above 100 µM.
For the compound `COc1cc([C@@H]2c3cc4c(cc3[C@@H](O[C@@H]3O[C@@H]5CO[C@@H](C)O[C@H]5[C@H](O)[C@H]3O)[C@H]3COC(=O)[C@H]23)OCO4)cc(OC)c1O` [Etoposide, etoposide, reference compound], the IC50 in the assay with MCF-7 is 10.9 ± 0.39 µM; in the assay on Hela, 24.7 ± 0.79 µM; in the assay with A549 it was 9.32 ± 0.55 µM; in the assay on H446, 2.21 ± 0.42 µM; in the assay on BEAS-2B it was 67.6 ± 2.25 µM; in the assay on L02 it was 13.5 ± 1.15 µM. Besides, the tubulin depolymerization result in [1] is on record as “did not show such an effect”. The “cell scratch healing (migration)” value in the assay on A549 cells was “strong inhibitory effect”. In addition, in the assay with A549 xenografts, the “tumour growth, E5 and etoposide at the same dose” value is on record as “specific inhibitory effect”.
`O=c1cc(N2CCOCC2)oc2c(-c3ccccc3)cccc12` [LY294002, reference compound]: the “pPI3K/PI3K and pAkt/Akt ratio” value in assay [2] was “notable reduction”.
For the compound `COc1cc([C@@H]2c3cc4c(cc3[C@H](O)[C@H]3COC(=O)[C@H]23)OCO4)cc(OC)c1OC` [PPT, Podophyllotoxin, reference compound], the IC50 with MCF-7 is 11.7 ± 0.45 µM; with Hela, 15.3 ± 0.58 µM; in the assay on A549 it was 14.7 ± 1.14 µM; with H446 it was 3.69 ± 0.38 µM; in the assay on BEAS-2B it was 8.91 ± 0.72 µM; in the assay with L02, 9.42 ± 0.74 µM.
